Measurements published in ChEMBL document CHEMBL1123467, “Comparison of the chemical reactivities and antineoplastic activities of alpha,beta-, alpha,beta'-, beta,beta'-, and alpha,alpha'-bis[[[(2-propylamino)carbonyl]oxy]methyl]-substituted pyrroles” (1986).
“And” between values parts separate entries of the source, which are not always exact repeats. Equal entries are not always repeated.

Columns and labels:
P388 [1] = test: Compound was tested for the antitumor activity against P388 lymphocytic leukemia at dose level of 240 mg/kg; format: functional, Mus musculus
P388 [2] = test: Compound was tested for the antitumor activity against P388 lymphocytic leukemia at dose level of 240 mg/kg; 6/6; format: functional, Mus musculus
M5076 [3] = test: Compound was tested in vivo for the antitumor activity against solid tumor models at dose level of 800 mg/kg (M5076 assay); format: functional, Homo sapiens
P388 [4] = test: Compound was tested for the antitumor activity against P388 lymphocytic leukemia at dose level of 60 mg/kg; 6/6; format: functional, Mus musculus
P388 [5] = test: Compound was tested in vivo for the antitumor activity against P388 lymphocytic leukemia at dose level of 120 mg/kg; format: functional, Mus musculus
Homo sapiens [6] = test: Compound was tested in vivo for the antitumor activity against solid tumor models at dose level of 800 mg/kg (MX-1 assay); format: functional
P388 [7] = test: Compound was tested for the antitumor activity against P388 lymphocytic leukemia at dose level of 60 mg/kg; format: functional, Mus musculus
[8] = Compound was tested for the antitumor activity against solid tumor models at dose level of 400 mg/kg (LOX assay); format: functional, Homo sapiens
Homo sapiens [9] = test: Compound was tested for the antitumor activity against solid tumor models at t dose level of 800 mg/kg (MX-1 assay); format: functional
P388 [10] = test: Compound was tested for the antitumor activity against P388 lymphocytic leukemia at dose level of 120 mg/kg; 6/6; format: functional, Mus musculus
P388 [11] = test: Compound was tested in vivo for the antitumor activity against P388 lymphocytic leukemia at dose level of 240 mg/kg; format: functional, Mus musculus
M5076 [12] = test: Compound was tested for the antitumor activity against solid tumor models at dose level of 800 mg/kg (M5076 assay); format: functional
P388 [13] = test: Compound was tested for the antitumor activity against P388 lymphocytic leukemia at dose level of 120 mg/kg; format: functional, Mus musculus
[14] = Compound was tested in vivo for the antitumor activity against solid tumor models at dose level of 400 mg/kg (LOX assay); format: functional, Homo sapiens
P388 [15] = test: Compound was tested in vivo for its antitumor activity against P388 lymphocytic leukemia at dose level of 120 mg/kg; format: functional, Mus musculus
P388 [16] = test: Compound was tested in vivo for the antitumor activity against P388 lymphocytic leukemia at dose level of 60 mg/kg; format: functional, Mus musculus
P388 [17] = test: Compound was tested in vivo for its antitumor activity against P388 lymphocytic leukemia at dose level of 60 mg/kg; format: functional, Mus musculus
[18] = Pseudo-first order rate constant for the reaction with 4-(p-Nitrobenzyl)pyridine
Procedure, shortened: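 Alkylating ability was measured against 4-(p-nitrobenzyl)pyridine (NBP), with 0.2 µmol alkylating agent and 240 µmol NBP as starting amounts. At timed points the mixture was diluted with acetone, mixed 3 s, and read at once at 570 nm. The blank was NBP, water, absolute ethanol, base solution and acetone. k' = slope of E570 vs time. Competing hydrolysis was assumed minor and neglected in the initial phase.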

P388 [19] = test: Compound was tested in vivo for its antitumor activity against P388 lymphocytic leukemia at dose level of 240 mg/kg; format: functional, Mus musculus
P388 [20] = test: Compound was tested in vivo for the antitumor activity against P388 lymphocytic leukemia at dose level of 20 mg/kg; format: functional, Mus musculus
P388 [21] = test: Compound was tested in vivo for its antitumor activity against P388 lymphocytic leukemia at dose level of 240 mg/kg; Toxic dose; format: functional, organism-based; design: dose 240 mg/kg; conditions: Mus musculus
P388 [22] = test: Compound was tested for the antitumor activity against P388 lymphocytic leukemia at dose level of 20 mg/kg; 6/6; format: functional, Mus musculus
P388 [23] = test: Compound was tested for the antitumor activity against P388 lymphocytic leukemia at dose level of 20 mg/kg; format: functional, Mus musculus
P388 [24] = test: Compound was tested in vivo for its antitumor activity against P388 lymphocytic leukemia at dose level of 120 mg/kg; Toxic dose; format: functional, organism-based; design: dose 120 mg/kg; conditions: Mus musculus
P388 [25] = test: Compound was tested in vivo for its antitumor activity against P388 lymphocytic leukemia at dose level of 40 mg/kg; format: functional, Mus musculus
P388 [26] = test: Compound was tested in vivo for its antitumor activity against P388 lymphocytic leukemia at dose level of 20 mg/kg; format: functional, Mus musculus
P388 [27] = test: Compound was tested for the antitumor activity against P388 lymphocytic leukemia at dose level of 40 mg/kg; format: functional, Mus musculus
P388 [28] = test: Compound was tested in vivo for the antitumor activity against P388 lymphocytic leukemia at dose level of 40 mg/kg; format: functional, Mus musculus
P388 [29] = test: Compound was tested for the antitumor activity against P388 lymphocytic leukemia at dose level of 40 mg/kg; 6/6; format: functional, Mus musculus
P388 [30] = test: Compound was tested in vivo for the antitumor activity against P388 lymphocytic leukemia at dose level of 30 mg/kg; format: functional, Mus musculus
P388 [31] = test: Compound was tested for the antitumor activity against P388 lymphocytic leukemia at dose level of 30 mg/kg; format: functional, Mus musculus
P388 [32] = test: Compound was tested in vivo for the antitumor activity against P388 lymphocytic leukemia at dose level of 15 mg/kg; format: functional, Mus musculus
P388 [33] = test: Compound was tested for the antitumor activity against P388 lymphocytic leukemia at dose level of 15 mg/kg; format: functional, Mus musculus
P388 [34] = test: Compound was tested in vivo for its antitumor activity against P388 lymphocytic leukemia at dose level of 30 mg/kg; format: functional, Mus musculus
Homo sapiens [35] = test: Compound was tested in vivo for the antitumor activity against solid tumor models at dose level of 200 mg/kg (MX-1 assay); format: functional
M5076 [36] = test: Compound was tested in vivo for the antitumor activity against solid tumor models at dose level of 50 mg/kg (M5076 assay); format: functional
P388 [37] = test: Compound was tested for the antitumor activity against P388 lymphocytic leukemia at dose level of 30 mg/kg; 6/6; format: functional, Mus musculus
P388 [38] = test: Compound was tested for the antitumor activity against P388 lymphocytic leukemia at dose level of 240 mg/kg; 0/6; format: functional, Mus musculus
Homo sapiens [39] = test: Compound was tested for the antitumor activity against solid tumor models at t dose level of 200 mg/kg (MX-1 assay); format: functional
[40] = Compound was tested for the antitumor activity against solid tumor models at dose level of 100 mg/kg (LOX assay); format: functional, Homo sapiens
P388 [41] = test: Compound was tested in vivo for its antitumor activity against P388 lymphocytic leukemia at dose level of 15 mg/kg; format: functional, Mus musculus
M5076 [42] = test: Compound was tested for the antitumor activity against solid tumor models at dose level of 50 mg/kg (M5076 assay); format: functional
P388 [43] = test: Compound was tested for the antitumor activity against P388 lymphocytic leukemia at dose level of 15 mg/kg; 6/6; format: functional, Mus musculus
P388 [44] = test: Compound was tested for the antitumor activity against P388 lymphocytic leukemia at dose level of 120 mg/kg; 5/6; format: functional, Mus musculus
[45] = Compound was tested in vivo for the antitumor activity against solid tumor models at dose level of 100 mg/kg (LOX assay); format: functional, Homo sapiens
P388 [46] = test: Compound was tested in vivo for its antitumor activity against P388 lymphocytic leukemia and at dose level of 120 mg/kg; Toxic dose; format: functional, organism-based; design: dose 120 mg/kg; conditions: Mus musculus

K' [18] [abs/time] | Compound | Weight difference (P388 [1]) [g] | TDS (P388 [2]) | TDS (P388 [4]) | T/C (P388 [5]) [%] | Weight difference (P388 [7]) [g] | TDS (P388 [10]) | T/C (P388 [11]) [%] | Weight difference (P388 [13]) [g] | KE (P388 [15]) | T/C (P388 [16]) [%] | KE (P388 [17]) | KE (P388 [19]) | KE (P388 [21]) | other results
0.00321 | CC(C)NC(=O)OCc1c(-c2ccccc2)c(-c2ccccc2)n(C)c1COC(=O)NC(C)C | -2.4 | 6 | 6 | 160 | -1.1 | 6 | 181 | 1.5 | 2.06 | 142 | 0.59 | 3.74 | – | T/C (M5076 [3]): 178%; T/C (Homo sapiens [6]): 0%; Weight difference [8]: -3.3 g; Weight difference (Homo sapiens [9]): -5.3 g; Weight difference (M5076 [12]): -2.8 g; T/C [14]: 301%
0.00498 | CC(C)NC(=O)OCc1c(COC(=O)NC(C)C)c(-c2ccccc2)n(C)c1-c1ccccc1 | -5.5 | 6 | 6 | 94 | -2.2 | 6 | – | -4.4 | – | 209 | 6.43 | – | Toxic | T/C (P388 [20]): 137% and 205%; TDS (P388 [22]): 6; Weight difference (P388 [23]): -0.1 g; KE (P388 [24]): Toxic; KE (P388 [25]): 2.85; KE (P388 [26]): 0.08; Weight difference (P388 [27]): -1.6 g; T/C (P388 [28]): 168%; TDS (P388 [29]): 6
0.00112 | CC(C)NC(=O)OCc1c(-c2ccccc2)c(COC(=O)NC(C)C)n(C)c1-c1ccccc1 | – | – | 6 | – | -3.8 | – | – | -4.5 | – | 180 | 3.89 | – | Toxic | T/C (P388 [30]): 150%; Weight difference (P388 [31]): -5.3 g; T/C (P388 [32]): 134%; Weight difference (P388 [33]): -3.7 g; KE (P388 [34]): 0.88; T/C (Homo sapiens [35]): -3%; T/C (M5076 [36]): 139%; TDS (P388 [37]): 6; TDS (P388 [38]): 0; Weight difference (Homo sapiens [39]): -7.2 g; Weight difference [40]: -3.5 g; KE (P388 [41]): -0.19; Weight difference (M5076 [42]): -2.5 g; TDS (P388 [43]): 6; TDS (P388 [44]): 5; T/C [45]: 180%; KE (P388 [46]): Toxic
0.00669 | CC(C)NC(=O)OCc1c(-c2ccccc2)c(-c2ccccc2)c(COC(=O)NC(C)C)n1C | -1.7 | – | – | 98 | 0 | – | 101 | -0.2 | -1.56 | 107 | -1.44 | -1.51 | – | TDS ratio (P388 [1]): 6; TDS ratio (P388 [7]): 6; TDS ratio (P388 [13]): 6
